In one assay the target is cathepsin L (Homo sapiens, UniProt P07711). In words: in vitro protease inhibition assay, cathepsin L. It counts as biochemical. The following applies: result in words. In outline:
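Commercial cathepsin L (0.02 μg/ml) in 50 mM MES pH 5.5 with 5 mM DTT. Substrate z-FR-AMC at 20 μM added last to the enzyme/test compound mix; final DMSO below 5%. Fluorescence read-out; leupeptin as positive control. Normalized activity data were curve-fitted.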

A further assay has as its target cathepsin S (Homo sapiens, UniProt P25774). Briefly: in vitro protease inhibition assay, cathepsin S. Type of assay: biochemical. The following applies: read-out: activity against cathepsin S (IC50). In outline: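 Commercial cathepsin S pre-activated for 2 h at 10 μg/ml in 50 mM MES pH 5.5 with 5 mM DTT, then diluted to 100 ng/ml. Assayed with 10 μM z-FR-AMC, which was added last to the enzyme/test compound mix; final DMSO below 5%. Fluorogenic read-out; leupeptin as positive control. Normalized activity data fitted to give IC50.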

For assay [1], the target named is cathepsin L (CTSL1) catalytic cysteine Cys138 (Homo sapiens, UniProt P07711). Briefly: competitive isoTOP-ABPP, THP-1 membrane fraction, cathepsin L. It counts as binding. The following applies: 250 nM, THP-1 membranes; R > 5 = targeted. In outline: (§1)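 THP-1 cells grown in RPMI with 10% FBS, penicillin, streptomycin, glutamine and 50 μM βME (37 °C, 5% CO2, <10 passages). Differentiated with 200 nM PMA for 18 h, then 3 more days. Sonicated lysate spun at 100,000 g for 45 min; membrane fraction set to 1.5 mg/mL. Test compound (final 25 μM, 2.5 μM or 250 nM) or 1% TFA water vehicle for 30 min, then 100 μM IA-alkyne for 30 min, ambient temperature.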
Chain of cathepsin L (CTSL1) catalytic cysteine Cys138 (P07711 114-333): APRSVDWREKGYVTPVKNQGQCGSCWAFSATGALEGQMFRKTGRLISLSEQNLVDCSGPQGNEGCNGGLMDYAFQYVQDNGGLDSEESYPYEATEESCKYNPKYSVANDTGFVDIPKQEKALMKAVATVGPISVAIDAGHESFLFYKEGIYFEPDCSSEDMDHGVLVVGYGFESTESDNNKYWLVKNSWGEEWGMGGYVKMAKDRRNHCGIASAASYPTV

Assay [2] addresses cathepsin C (CTSC) catalytic cysteine Cys258 (Homo sapiens, UniProt P53634). Briefly: competitive isoTOP-ABPP, THP-1 membrane fraction, cathepsin C. Type of assay: binding. In outline:
as §1

The target in the next assay is cathepsin B (CTSB) (Homo sapiens, UniProt P07858). In words: competitive isoTOP-ABPP, THP-1 membrane fraction, cathepsin B. Type of assay: binding. The following applies: 250 nM, THP-1 membranes. In outline:
as §1

The next assay has as its target T1, cathepsin H (CTSH) (Homo sapiens, UniProt P09668).
T1 sequence (P09668 98-335): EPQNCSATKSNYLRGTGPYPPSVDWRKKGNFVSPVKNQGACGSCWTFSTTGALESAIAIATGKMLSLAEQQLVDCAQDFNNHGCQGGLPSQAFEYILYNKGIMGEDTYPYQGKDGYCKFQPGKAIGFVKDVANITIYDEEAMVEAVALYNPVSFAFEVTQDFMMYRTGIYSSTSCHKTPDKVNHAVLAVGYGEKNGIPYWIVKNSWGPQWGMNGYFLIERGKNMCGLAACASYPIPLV
Briefly: competitive isoTOP-ABPP, THP-1 membrane fraction, cathepsin H. Type of assay: binding. The following applies: 250 nM, THP-1 membranes. In outline:
as §1

In the next assay the target is cathepsin S (CTSS) (Homo sapiens, UniProt P25774). In words: competitive isoTOP-ABPP, THP-1 membrane fraction, cathepsin S. It counts as binding. In outline:
as §1

Another assay concerns the target cathepsin Z (CTSZ) (Homo sapiens, UniProt Q9UBR2). In words: competitive isoTOP-ABPP, THP-1 membrane fraction, cathepsin Z. It counts as binding. In outline:
as §1

Assay [3] is described as follows: competitive isoTOP-ABPP, proteome-wide cysteine selectivity. Type of assay: binding, human. The following applies: THP-1, Ramos, H1975 proteomes. In outline: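 Proteomes came from THP-1 (RPMI, 10% FBS, βME, PMA-differentiated), Ramos (RPMI, 10% FBS) and H1975 (DMEM, 20% FBS) cells. Sonicated and split at 100,000 g into soluble and membrane fractions (1.5 mg/mL); some lysed into sodium acetate at pH 5 or 5.5. Test compound or vehicle for 30 min, then 100 μM IA-alkyne for 30 min, then isotopic biotin-tag click, enrichment, trypsin/TEV digests and LC-MS/MS. Cysteines with heavy/light MS1 ratio R > 5 called targeted.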

Residues, ends and D or L forms follow the SMILES beside them. *: point of attachment. Octanoyl = CCCCCCCC(=O)* Bounds are passed on as bounds.

Chain of cathepsin Z (CTSZ) (Q9UBR2 62-303): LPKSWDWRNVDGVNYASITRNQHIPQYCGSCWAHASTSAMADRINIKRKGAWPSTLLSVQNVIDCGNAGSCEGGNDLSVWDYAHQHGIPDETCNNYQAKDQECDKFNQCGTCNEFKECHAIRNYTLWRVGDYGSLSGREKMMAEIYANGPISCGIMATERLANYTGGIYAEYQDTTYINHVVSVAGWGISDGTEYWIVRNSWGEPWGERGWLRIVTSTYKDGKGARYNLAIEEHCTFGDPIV
Chain of cathepsin C (CTSC) catalytic cysteine Cys258 (P53634 25-463): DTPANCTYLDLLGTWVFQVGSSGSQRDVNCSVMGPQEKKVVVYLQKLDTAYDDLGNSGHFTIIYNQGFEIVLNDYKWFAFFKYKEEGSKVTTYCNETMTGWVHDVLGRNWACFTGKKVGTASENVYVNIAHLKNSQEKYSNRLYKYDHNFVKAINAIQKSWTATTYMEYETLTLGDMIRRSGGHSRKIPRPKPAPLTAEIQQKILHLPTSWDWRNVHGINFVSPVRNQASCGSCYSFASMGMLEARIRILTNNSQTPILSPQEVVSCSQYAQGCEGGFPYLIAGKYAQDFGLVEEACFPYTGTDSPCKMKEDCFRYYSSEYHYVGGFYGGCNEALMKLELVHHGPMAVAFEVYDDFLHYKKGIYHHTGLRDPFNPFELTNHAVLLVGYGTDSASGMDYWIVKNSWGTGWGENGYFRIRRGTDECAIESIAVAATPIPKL
Chain of cathepsin S (CTSS) (P25774 115-331): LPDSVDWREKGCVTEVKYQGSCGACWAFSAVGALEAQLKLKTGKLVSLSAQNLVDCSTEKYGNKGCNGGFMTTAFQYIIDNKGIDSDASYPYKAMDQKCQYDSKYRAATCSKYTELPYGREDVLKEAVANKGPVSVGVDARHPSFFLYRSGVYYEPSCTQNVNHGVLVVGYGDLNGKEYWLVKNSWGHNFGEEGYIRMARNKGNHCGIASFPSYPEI
Chain of cathepsin L (P07711 114-333, species assumed): as the sequence (P07711 114-333) above
Chain of cathepsin S (P25774 115-331, species assumed): as the sequence (P25774 115-331) above

For the compound `CCCCCCCC(=O)N[C@@H](CCSC)C(=O)N[C@H](C=O)Cc1ccccc1` [Compound 16, N-octanoyl-Met-Phe-H] (Octanoyl-Met-Phe-aldehyde), the “inhibitory activity against cathepsin L (IC50)” value at cathepsin L is recorded as “undetectable activity”. Besides, the IC50 on cathepsin S came out at 13 nM.

Take `N[C@@H](Cc1ccccc1)C(=O)N[C@H](C=O)Cc1ccccc1` [Phe-Phe-H] (H-Phe-Phe-aldehyde): the “R value (heavy/light MS1 ratio), blockade of IA-alkyne labeling of CTSL1 Cys138” value in [1] is recorded as above 20. In addition, in [2] (250 nM, THP-1 membranes), the “R value (heavy/light MS1 ratio), CTSC catalytic cysteine Cys258” value is above 2.78. Also, the “R value (heavy/light MS1 ratio), CTSC” value in assay [2] (25 μM, THP-1) is above 5. For the same compound, the “R value (heavy/light MS1 ratio), CTSB” value on cathepsin B (CTSB) was below 2.0. Besides, on cathepsin H (CTSH), the “R value (heavy/light MS1 ratio), CTSH” value is below 2.0. Besides, the “R value (heavy/light MS1 ratio), CTSS” value is on record as below 2.0 on cathepsin S (CTSS) (250 nM, THP-1 membranes) and above 5 on cathepsin S (CTSS) (25 μM, THP-1). Besides, the “R value (heavy/light MS1 ratio), CTSZ” value at cathepsin Z (CTSZ) (250 nM, THP-1 membranes) is given as below 2.0; on cathepsin Z (CTSZ) (25 μM, THP-1), above 5. Also, the “R value (heavy/light MS1 ratio), non-cathepsin cysteines (no additional targets)” value in assay [3] was below 2.0.

As a reminder, the IC50 is the point on the concentration scale where inhibition reaches its midpoint.

Values taken from article PMC5302092 (Cell, 2017).
